Measured values published in ChEMBL document CHEMBL2086325, “Suppression of autoimmune arthritis by Celastrus-derived Celastrol through modulation of pro-inflammatory chemokines” (Bioorg Med Chem, 2012).
Active and inactive are the calls of the source.

Legend:
[1] = system: Rattus norvegicus; assay: Antiarthritic effect in Lewis rat adjuvant-induced arthritis model spleen adherent cells restimulated with sonicated Mtb post isolation assessed as reduction in MCP1 production at 200 ug, ip starting from arthritis onset and continued uninterrupted until study end by cytokine multiplex assay; type: functional, organism-based
Summary of the method: (§1)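 Mtb-immunized male Lewis rats were dosed 200 μg/rat i.p. daily from arthritis onset (vehicle: 1.2% DMSO/PBS). Spleen adherent cells were prepared on d 18, plated at 1.5 × 10^6/well in 2% FBS medium and restimulated with sonicated Mtb (10 μg/ml) for 24 h. Supernatant chemokines and cytokines were measured by Luminex multiplex. Mean ± SD of triplicates from 4–5 rats.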

[2] = system: Rattus norvegicus; assay: Antiarthritic effect in Lewis rat adjuvant-induced arthritis model spleen adherent cells restimulated with sonicated Mtb post isolation assessed as reduction in GRO/KC production at 200 ug, ip starting from arthritis onset and continued uninterrupted until study end by cytokine multiplex assay; type: functional, organism-based; summary of the method: as §1
[3] = system: Rattus norvegicus; assay: Antiarthritic effect in Lewis rat adjuvant-induced arthritis model spleen adherent cells restimulated with sonicated Mtb post isolation assessed as reduction in CXCR1 expression at 200 ug, ip starting from arthritis onset and continued uninterrupted until study end by qPCR analysis; type: functional, organism-based
Summary of the method: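 From onset of Mtb-induced arthritis, rats received 200 μg/rat i.p. daily or vehicle. Spleen adherent cells harvested on d 18 (1.5–2.0 × 10^6 cells/well) were cultured in medium or with sonicated Mtb (10 μg/ml) for 24 h. Receptor mRNA was quantified by qPCR after TRIzol RNA isolation and cDNA synthesis, normalized to HGPRT and reported as relative message.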

[4] = organism: Rattus norvegicus; assay: Antiarthritic effect in IL-1beta-stimulatedspleen adherent cells isolated from Lewis rat adjuvant-induced arthritis model assessed as reduction in GRO/KC production pre-incubated with compound for 30 mins before stimulation with IL-1beta for 48 hrs by multiplex assay; type: functional, tissue-based; conditions: Spleen
[5] = system: Rattus norvegicus; assay: Antiarthritic effect in Lewis rat adjuvant-induced arthritis model spleen adherent cells restimulated with sonicated Mtb post isolation assessed as reduction in TNFalpha production at 200 ug, ip starting from arthritis onset and continued uninterrupted until study end by cytokine multiplex assay; type: functional, organism-based; summary of the method: as §1
[6] = organism: Rattus norvegicus; assay: Antiarthritic effect in IL-1beta-stimulatedspleen adherent cells isolated from Lewis rat adjuvant-induced arthritis model assessed as reduction in TNFalpha production pre-incubated with compound for 30 mins before stimulation with IL-1beta for 48 hrs by multiplex assay; type: functional, tissue-based; conditions: Spleen
[7] = organism: Rattus norvegicus; assay: Antiarthritic effect in sonicated Mtb-stimulated spleen adherent cells isolated from Lewis rat adjuvant-induced arthritis model assessed as reduction in MIP-1alpha production pre-incubated with compound for 30 mins before stimulation with sonicated-Mtb for 48 hrs by multiplex assay; type: functional, tissue-based

Measured: Activity

CC1=C(O)C(=O)C=C2C1=CC=C1[C@@]2(C)CC[C@@]2(C)[C@@H]3C[C@](C)(C(=O)O)CC[C@]3(C)CC[C@]12C [CELASTROL]
active: [1] | [2] | [3] | [4] Dose-dependent effect | [5] | [6] Dose-dependent effect | [7] Dose-dependent effect
